In ChEMBL document CHEMBL2150909, “Imidazo[1,2-a]pyridines: orally active positive allosteric modulators of the metabotropic glutamate 2 receptor” (J Med Chem, 2012):
The source made the active and inactive calls. No cut-off for these calls is given here.

Assays:
[1] = biological target: T1, Metabotropic glutamate receptor 2 (Homo sapiens, UniProt Q14416); assay: Agonist activity at human mGlu 2 expressed in CHO cells assessed as [35S]GTPgammaS binding by liquid scintillation analysis; type: functional, cell-based
Outline: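 Membranes from butyrate-stimulated (5 mM, 24 h) CHO cells expressing human mGlu2. Preincubated 30 min at 30 °C in HEPES pH 7.4 with NaCl, MgCl2, 50 μM GDP and saponin; modulator 0.3 nM–50 μM, no added glutamate. [35S]GTPγS 0.1 nM final, 30 min at 30 °C, filtered, scintillation counted. Nonspecific binding defined with cold GTP; 11 concentrations in duplicate, ≥3 curves.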

[2] = biological target: T1, Metabotropic glutamate receptor 2; assay: Agonist activity at human mGlu 2 expressed in CHO cells by PAM assay relative to glutamate; type: functional, cell-based
Outline: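 The assay measured [35S]GTPγS binding to membranes from CHO cells expressing human mGluR2. Cells were butyrate-stimulated (5 mM, 24 h) before membranes were prepared. Membranes were preincubated for 30 min at 30 °C in HEPES pH 7.4 buffer (NaCl, MgCl2, 50 μM GDP) with compound (0.3 nM–50 μM, 11 concentrations) plus EC25 glutamate. [35S]GTPγS (0.1 nM final) was then added for 30 min at 30 °C. Bound label was collected by filtration and counted. Runs were done at least in triplicate with duplicate points, and a four-parameter logistic fit gave the values.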

[3] = Metabolic stability of human liver microsomes assessed as compound metabolized at 5 uM after 15 mins; type: ADME, Microsome; conditions: read-out: Drug metabolism
Outline: (§1)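 Test compound at 5 μM incubated 15 min with rat or human liver microsomes; read-out is percent of compound metabolized.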

[4] = Metabolic stability of Sprague-Dawley rat liver microsomes assessed as compound metabolized at 5 uM after 15 mins; type: ADME, Microsome; conditions: read-out: Drug metabolism; outline: as §1
[5] = biological target: Metabotropic glutamate receptor 1 (Homo sapiens) (UniProt Q13255); assay: Agonist activity at human mGlu 1 expressed in HEK293 cells at 10 uM by Ca+2 assay; type: functional, cell-based
Outline: (§2)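 Ca2+ assays on human mGlu1, mGlu3, mGlu5, mGlu7 or mGlu8 receptors, each expressed in HEK293 cells; compound tested at 10 μM for agonist and antagonist activity.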

[6] = biological target: Metabotropic glutamate receptor 3 (Homo sapiens) (UniProt Q14832); assay: Agonist activity at human mGlu 3 expressed in HEK293 cells at 10 uM by Ca+2 assay; type: functional, cell-based; outline: as §2
Chain of Metabotropic glutamate receptor 3 (Homo sapiens) (Q14832 23-879 limits assumed): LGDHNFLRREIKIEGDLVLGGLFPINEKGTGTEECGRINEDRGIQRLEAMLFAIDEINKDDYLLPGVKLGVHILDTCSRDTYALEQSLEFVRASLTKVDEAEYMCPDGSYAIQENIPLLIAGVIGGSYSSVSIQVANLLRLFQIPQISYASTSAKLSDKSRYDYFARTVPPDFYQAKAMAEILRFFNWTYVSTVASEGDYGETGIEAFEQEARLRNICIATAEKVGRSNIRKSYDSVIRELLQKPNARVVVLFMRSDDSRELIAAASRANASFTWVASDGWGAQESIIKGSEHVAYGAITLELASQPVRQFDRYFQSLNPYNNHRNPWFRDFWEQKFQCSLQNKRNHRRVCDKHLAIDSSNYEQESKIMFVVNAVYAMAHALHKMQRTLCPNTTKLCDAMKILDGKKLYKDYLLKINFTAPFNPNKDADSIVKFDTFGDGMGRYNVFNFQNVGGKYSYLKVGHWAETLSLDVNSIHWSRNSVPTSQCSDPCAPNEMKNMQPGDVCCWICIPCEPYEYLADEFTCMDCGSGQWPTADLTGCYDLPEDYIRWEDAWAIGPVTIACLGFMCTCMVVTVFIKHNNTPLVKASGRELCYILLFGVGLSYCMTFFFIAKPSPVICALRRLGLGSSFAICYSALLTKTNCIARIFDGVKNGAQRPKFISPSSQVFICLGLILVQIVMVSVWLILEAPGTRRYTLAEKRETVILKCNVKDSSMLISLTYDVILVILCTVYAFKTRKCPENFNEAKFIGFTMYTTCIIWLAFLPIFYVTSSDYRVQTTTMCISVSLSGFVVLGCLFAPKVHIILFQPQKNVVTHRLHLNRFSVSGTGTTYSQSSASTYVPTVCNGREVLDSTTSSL

[7] = biological target: Metabotropic glutamate receptor 5 (Homo sapiens) (UniProt P41594); assay: Agonist activity at human mGlu 5 expressed in HEK293 cells at 10 uM by Ca+2 assay; type: functional, cell-based; outline: as §2
Chain of Metabotropic glutamate receptor 5 (Homo sapiens) (P41594 21-1212 limits assumed): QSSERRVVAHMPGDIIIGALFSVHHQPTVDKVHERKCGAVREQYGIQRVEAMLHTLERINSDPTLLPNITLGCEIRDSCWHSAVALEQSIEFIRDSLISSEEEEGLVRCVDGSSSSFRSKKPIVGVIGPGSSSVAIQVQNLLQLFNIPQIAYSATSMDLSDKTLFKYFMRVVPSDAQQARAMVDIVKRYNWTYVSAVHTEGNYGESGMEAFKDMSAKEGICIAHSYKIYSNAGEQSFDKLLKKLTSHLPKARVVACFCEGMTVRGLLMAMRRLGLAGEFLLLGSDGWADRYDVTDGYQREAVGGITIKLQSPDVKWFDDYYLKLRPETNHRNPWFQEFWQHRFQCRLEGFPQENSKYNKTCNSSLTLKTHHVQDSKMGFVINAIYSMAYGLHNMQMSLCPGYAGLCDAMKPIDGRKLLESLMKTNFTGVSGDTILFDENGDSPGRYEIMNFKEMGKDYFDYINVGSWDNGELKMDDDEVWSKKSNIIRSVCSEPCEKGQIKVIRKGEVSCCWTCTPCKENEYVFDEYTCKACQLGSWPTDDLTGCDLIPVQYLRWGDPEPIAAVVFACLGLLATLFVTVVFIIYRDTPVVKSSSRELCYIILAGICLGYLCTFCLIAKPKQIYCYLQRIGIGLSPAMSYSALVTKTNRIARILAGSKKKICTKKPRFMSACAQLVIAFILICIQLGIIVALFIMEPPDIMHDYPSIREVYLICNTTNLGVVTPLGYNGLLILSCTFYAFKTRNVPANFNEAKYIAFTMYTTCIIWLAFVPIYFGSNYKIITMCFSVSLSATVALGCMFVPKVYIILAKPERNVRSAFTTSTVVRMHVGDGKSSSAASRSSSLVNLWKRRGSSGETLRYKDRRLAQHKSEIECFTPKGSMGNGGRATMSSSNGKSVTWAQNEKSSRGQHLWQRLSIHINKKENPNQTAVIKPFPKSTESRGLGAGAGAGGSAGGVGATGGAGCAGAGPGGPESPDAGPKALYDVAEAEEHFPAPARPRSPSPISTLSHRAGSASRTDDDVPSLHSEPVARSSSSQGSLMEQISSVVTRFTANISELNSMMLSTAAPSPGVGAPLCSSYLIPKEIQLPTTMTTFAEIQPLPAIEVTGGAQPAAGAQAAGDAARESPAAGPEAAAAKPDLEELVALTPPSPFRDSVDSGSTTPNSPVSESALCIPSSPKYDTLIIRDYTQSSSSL

[8] = biological target: T2, Metabotropic glutamate receptor 7 (Homo sapiens, UniProt Q14831); assay: Agonist activity at human mGlu 7 expressed in HEK293 cells by Ca+2 assay; type: functional, cell-based
[9] = biological target: Metabotropic glutamate receptor 8 (Homo sapiens) (UniProt O00222); assay: Agonist activity at human mGlu 8 expressed in HEK293 cells at 10 uM by Ca+2 assay; type: functional, cell-based; outline: as §2
Chain of Metabotropic glutamate receptor 8 (Homo sapiens) (O00222 whole entry): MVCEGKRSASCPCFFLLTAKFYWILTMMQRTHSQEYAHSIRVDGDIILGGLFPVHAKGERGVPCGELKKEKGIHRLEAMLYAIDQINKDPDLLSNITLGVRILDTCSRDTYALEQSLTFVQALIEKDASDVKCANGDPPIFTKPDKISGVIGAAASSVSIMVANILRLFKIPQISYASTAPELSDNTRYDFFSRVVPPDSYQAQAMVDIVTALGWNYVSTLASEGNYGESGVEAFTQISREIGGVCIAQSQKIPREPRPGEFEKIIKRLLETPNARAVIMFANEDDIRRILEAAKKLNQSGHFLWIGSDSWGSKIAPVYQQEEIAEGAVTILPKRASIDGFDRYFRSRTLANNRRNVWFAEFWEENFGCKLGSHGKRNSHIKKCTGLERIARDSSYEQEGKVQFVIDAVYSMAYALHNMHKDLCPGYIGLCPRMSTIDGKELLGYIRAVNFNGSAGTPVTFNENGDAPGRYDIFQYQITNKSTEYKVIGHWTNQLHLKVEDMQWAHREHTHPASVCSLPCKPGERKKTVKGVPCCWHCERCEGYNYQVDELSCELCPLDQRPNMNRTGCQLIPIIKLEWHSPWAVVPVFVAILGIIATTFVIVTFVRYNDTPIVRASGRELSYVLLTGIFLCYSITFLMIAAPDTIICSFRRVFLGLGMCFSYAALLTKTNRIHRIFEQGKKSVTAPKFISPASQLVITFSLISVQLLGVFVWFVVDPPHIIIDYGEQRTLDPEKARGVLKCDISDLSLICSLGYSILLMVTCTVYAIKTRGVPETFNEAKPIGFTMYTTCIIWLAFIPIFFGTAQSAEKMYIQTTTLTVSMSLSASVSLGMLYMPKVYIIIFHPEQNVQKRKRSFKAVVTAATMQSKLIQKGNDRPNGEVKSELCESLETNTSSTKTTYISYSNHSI

[10] = biological target: Metabotropic glutamate receptor 4 (Homo sapiens) (UniProt Q14833); assay: Agonist activity at human mGlu 4 expressed in L929 cells assessed as [35S]GTPgammaS binding by liquid scintillation counting; type: functional, cell-based
Chain of Metabotropic glutamate receptor 4 (Homo sapiens) (Q14833 whole entry): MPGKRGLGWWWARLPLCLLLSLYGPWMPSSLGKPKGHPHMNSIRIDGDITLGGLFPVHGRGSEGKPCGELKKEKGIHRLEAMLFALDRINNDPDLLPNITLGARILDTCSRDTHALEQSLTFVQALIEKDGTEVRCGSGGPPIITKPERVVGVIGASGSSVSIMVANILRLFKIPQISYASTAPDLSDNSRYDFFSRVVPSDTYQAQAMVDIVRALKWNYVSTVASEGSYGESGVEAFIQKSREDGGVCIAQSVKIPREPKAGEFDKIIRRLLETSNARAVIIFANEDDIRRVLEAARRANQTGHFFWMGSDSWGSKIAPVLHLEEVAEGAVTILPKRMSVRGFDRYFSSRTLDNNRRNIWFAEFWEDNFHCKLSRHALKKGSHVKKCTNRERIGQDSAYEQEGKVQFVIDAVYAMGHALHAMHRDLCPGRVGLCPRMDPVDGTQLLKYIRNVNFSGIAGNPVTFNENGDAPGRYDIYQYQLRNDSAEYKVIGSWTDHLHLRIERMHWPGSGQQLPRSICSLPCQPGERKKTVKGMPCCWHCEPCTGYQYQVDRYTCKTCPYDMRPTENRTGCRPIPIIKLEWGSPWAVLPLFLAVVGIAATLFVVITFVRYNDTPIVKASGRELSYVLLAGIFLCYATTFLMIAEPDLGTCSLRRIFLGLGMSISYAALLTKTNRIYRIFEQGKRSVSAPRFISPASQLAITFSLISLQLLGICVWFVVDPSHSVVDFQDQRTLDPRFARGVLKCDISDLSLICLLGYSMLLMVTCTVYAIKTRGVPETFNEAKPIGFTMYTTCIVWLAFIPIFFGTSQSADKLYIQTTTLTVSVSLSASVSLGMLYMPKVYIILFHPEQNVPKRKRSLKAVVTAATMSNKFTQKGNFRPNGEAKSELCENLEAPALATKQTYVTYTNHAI
Outline: (§3)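 [35S]GTPγS functional assays on human mGlu4 or rat mGlu6 receptors expressed in L929 or CHO cells; agonist and antagonist modes tested at 10 μM.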

[11] = biological target: Metabotropic glutamate receptor 6 (Rattus norvegicus) (UniProt P35349); assay: Agonist activity at rat mGlu 6 expressed in CHO cells assessed as [35S]GTPgammaS binding by liquid scintillation counting; type: functional, cell-based; outline: as §3
Chain of Metabotropic glutamate receptor 6 (Rattus norvegicus) (P35349 whole entry): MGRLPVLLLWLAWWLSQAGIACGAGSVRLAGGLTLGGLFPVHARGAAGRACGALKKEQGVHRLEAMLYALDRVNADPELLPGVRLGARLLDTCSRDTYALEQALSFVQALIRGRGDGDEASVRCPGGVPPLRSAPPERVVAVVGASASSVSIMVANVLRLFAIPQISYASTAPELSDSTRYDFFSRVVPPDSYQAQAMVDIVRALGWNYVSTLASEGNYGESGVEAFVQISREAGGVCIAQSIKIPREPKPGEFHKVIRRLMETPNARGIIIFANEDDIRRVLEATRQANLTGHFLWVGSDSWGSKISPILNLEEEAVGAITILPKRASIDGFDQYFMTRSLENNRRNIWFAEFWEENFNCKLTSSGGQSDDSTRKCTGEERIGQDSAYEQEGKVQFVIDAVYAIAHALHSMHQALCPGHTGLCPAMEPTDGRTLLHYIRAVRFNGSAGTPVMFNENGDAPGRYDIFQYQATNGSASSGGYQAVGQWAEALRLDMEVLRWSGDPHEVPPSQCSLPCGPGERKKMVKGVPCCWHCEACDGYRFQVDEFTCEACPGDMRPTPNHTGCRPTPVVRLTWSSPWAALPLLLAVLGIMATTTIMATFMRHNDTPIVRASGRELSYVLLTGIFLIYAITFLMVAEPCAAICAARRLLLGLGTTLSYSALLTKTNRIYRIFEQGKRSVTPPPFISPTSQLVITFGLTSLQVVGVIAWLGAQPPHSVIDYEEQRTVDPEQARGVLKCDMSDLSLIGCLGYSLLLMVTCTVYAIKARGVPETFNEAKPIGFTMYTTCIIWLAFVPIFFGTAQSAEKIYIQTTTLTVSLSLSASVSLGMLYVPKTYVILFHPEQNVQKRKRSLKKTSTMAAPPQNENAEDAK

[12] = Cmax in Sprague-Dawley rat at 10 mg/kg, po and 2.5 mg/kg, iv; type: ADME, organism-based; conditions: in vivo
Outline: (§4)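 Rat PK: compounds formulated in 20% HP-β-CD at pH 4 and given orally and intravenously. Values are geometric means of at least two runs ± SEM.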

[13] = Tmax in Sprague-Dawley rat at 10 mg/kg, po and 2.5 mg/kg, iv; type: ADME, organism-based; conditions: in vivo; outline: as §4
[14] = AUC (0 to infinity) in Sprague-Dawley rat at 10 mg/kg, po and 2.5 mg/kg, iv; type: ADME, organism-based; conditions: plasma; outline: as §4
[15] = Half life in Sprague-Dawley rat at 10 mg/kg, po and 2.5 mg/kg, iv; type: ADME, organism-based; conditions: in vivo; outline: as §4
[16] = Clearance in Sprague-Dawley rat at 10 mg/kg, po and 2.5 mg/kg, iv; type: ADME, organism-based; conditions: in vivo
[17] = Drug uptake in Sprague-Dawley rat brain at 10 mg/kg, sc after 1 hr; type: ADME, organism-based; set-up: dose 10 mg/kg, route subcutaneous; conditions: read-out: Drug uptake
Outline: (§5)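 Brain exposure in male Sprague-Dawley rats after a 10 mg/kg subcutaneous dose, vehicle 20% HP-β-CD at pH 4. Brain level measured in ng/g alongside plasma in ng/mL; geometric mean of at least two runs ± SEM.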

[18] = Drug uptake in Sprague-Dawley rat brain at 10 mg/kg, sc after 2 hrs; type: ADME, organism-based; set-up: dose 10 mg/kg, route subcutaneous; conditions: read-out: Drug uptake; outline: as §5
[19] = Drug uptake in Sprague-Dawley rat brain at 10 mg/kg, sc after 4 hrs; type: ADME, organism-based; set-up: dose 10 mg/kg, route subcutaneous; conditions: read-out: Drug uptake; outline: as §5
[20] = Plasma concentration in Sprague-Dawley rat at 10 mg/kg, sc after 1 hr; type: ADME, organism-based; set-up: dose 10 mg/kg, route subcutaneous
Outline: (§6)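 Male Sprague−Dawley rats given 10 mg/kg subcutaneously, vehicle 20% HP-β-CD at pH 4. Plasma (ng/mL) and brain (ng/g) drug levels determined at the listed post-dose time; B/P ratio derived from them. Values are geometric means of at least two runs ± SEM.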

[21] = Plasma concentration in Sprague-Dawley rat at 10 mg/kg, sc after 2 hrs; type: ADME, organism-based; set-up: dose 10 mg/kg, route subcutaneous; outline: as §6
[22] = Plasma concentration in Sprague-Dawley rat at 10 mg/kg, sc after 4 hrs; type: ADME, organism-based; set-up: dose 10 mg/kg, route subcutaneous; outline: as §6
[23] = Ratio of drug level in brain to plasma of Sprague-Dawley rat at 10 mg/kg, sc after 1 hr; type: ADME, organism-based; set-up: dose 10 mg/kg, route subcutaneous; conditions: read-out: BPR; outline: as §6
[24] = Ratio of drug level in brain to plasma of Sprague-Dawley rat at 10 mg/kg, sc after 2 hrs; type: ADME, organism-based; set-up: dose 10 mg/kg, route subcutaneous; conditions: read-out: BPR; outline: as §6
[25] = Ratio of drug level in brain to plasma of Sprague-Dawley rat at 10 mg/kg, sc after 4 hrs; type: ADME, organism-based; set-up: dose 10 mg/kg, route subcutaneous; conditions: brain and plasma, read-out: BPR; outline: as §6
[26] = biological target: Metabotropic glutamate receptor 1 (Homo sapiens) (UniProt Q13255); assay: Antagonist activity at human mGlu 1 expressed in HEK293 cells at 10 uM by Ca+2 assay; type: functional, cell-based; outline: as §2
[27] = biological target: Metabotropic glutamate receptor 3 (Homo sapiens) (UniProt Q14832); assay: Antagonist activity at human mGlu 3 expressed in HEK293 cells at 10 uM by Ca+2 assay; type: functional, cell-based; outline: as §2
[28] = biological target: Metabotropic glutamate receptor 5 (Homo sapiens) (UniProt P41594); assay: Antagonist activity at human mGlu 5 expressed in HEK293 cells at 10 uM by Ca+2 assay; type: functional, cell-based; outline: as §2
[29] = biological target: T2, Metabotropic glutamate receptor 7; assay: Antagonist activity at human mGlu 7 expressed in HEK293 cells at 10 uM by Ca+2 assay; type: functional, cell-based; outline: as §2
[30] = biological target: Metabotropic glutamate receptor 8 (Homo sapiens) (UniProt O00222); assay: Antagonist activity at human mGlu 8 expressed in HEK293 cells at 10 uM by Ca+2 assay; type: functional, cell-based; outline: as §2
[31] = biological target: Metabotropic glutamate receptor 4 (Homo sapiens) (UniProt Q14833); assay: Antagonist activity at human mGlu 4 expressed in L929 cells assessed inhibition of [35S]GTPgammaS binding by liquid scintillation counting; type: functional, cell-based; outline: as §3
[32] = biological target: Metabotropic glutamate receptor 6 (Rattus norvegicus) (UniProt P35349); assay: Antagonist activity at rat mGlu 6 expressed in CHO cells assessed as inhibition of [35S]GTPgammaS binding by liquid scintillation counting; type: functional, cell-based; outline: as §3
[33] = Oral bioavailability in Sprague-Dawley rat at 10 mg/kg; type: ADME, organism-based; conditions: in vivo
Outline: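 Male Sprague-Dawley rats given 10 mg/kg orally and/or 1.25 mg/kg intravenously; compound formulated in 20% HP-β-CD at pH 4. Cmax, tmax, AUC0−inf, t1/2, clearance and oral bioavailability F derived from plasma levels; geometric mean of at least two runs ± SEM.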

**Q.** With O[C@H]1CC[C@H](n2ccc3cc(-c4ccn5c(CC(F)(F)F)cnc5c4Cl)ccc32)CC1 as the compound, how does the EC50 [1] read?
**A.** The EC50 was 0.16 µM.

**Q.** What about the Emax [2] of the same compound?
**A.** Its Emax is 244%.

**Q.** And the metabolised at 0.25 h, 5 µM [3]?
**A.** Its metabolised at 0.25 h, 5 µM is 14%.

**Q.** And the metabolised at 0.25 h, 5 µM [4]?
**A.** Its metabolised at 0.25 h, 5 µM is 8%.

**Q.** What about the Activity [5] of the same compound?
**A.** Its Activity is “inactive”.

**Q.** What about the Activity [6] of the same compound?
**A.** The Activity was “inactive”.

**Q.** What about the Activity [7] of the same compound?
**A.** The Activity was “inactive”.

**Q.** And the EC50 [8]?
**A.** Its EC50 is 5.2 µM.

**Q.** And the Activity [9]?
**A.** The Activity was “inactive”.

**Q.** And the Activity [10]?
**A.** Its Activity is “inactive”.

**Q.** What about the Activity [11] of the same compound?
**A.** Its Activity is “inactive”.

**Q.** And the Cmax [12]?
**A.** The Cmax was 1.14 µg/mL.

**Q.** And the Tmax [13]?
**A.** Its Tmax is 3.3 h.

**Q.** And the AUC(0-inf) [14]?
**A.** The AUC(0-inf) was 10.6 µg·h/mL.

**Q.** And the half-life [15]?
**A.** The half-life was 4.3 h.

**Q.** What about the clearance [16] of the same compound?
**A.** The clearance was 0.9 L/h/kg.

**Q.** What about the concentration at 1 h [17] of the same compound?
**A.** Its concentration at 1 h is 932 ng/g.

**Q.** What about the concentration at 2 h [18] of the same compound?
**A.** The concentration at 2 h was 1040 ng/g.

**Q.** And the concentration at 4 h [19]?
**A.** Its concentration at 4 h is 843 ng/g.

**Q.** What about the concentration at 1 h [20] of the same compound?
**A.** The concentration at 1 h was 3.81 µg/mL.

**Q.** What about the concentration at 2 h [21] of the same compound?
**A.** The concentration at 2 h was 3.73 µg/mL.

**Q.** And the concentration at 4 h [22]?
**A.** The concentration at 4 h was 1.95 µg/mL.

**Q.** And the Kp at 1 h [23]?
**A.** The Kp at 1 h was 0.2.

**Q.** And the Kp at 2 h [24]?
**A.** The Kp at 2 h was 0.3.

**Q.** What about the Kp at 4 h [25] of the same compound?
**A.** The Kp at 4 h was 0.4.

**Q.** And the Activity [26]?
**A.** Its Activity is “inactive”.

**Q.** What about the Activity [27] of the same compound?
**A.** Its Activity is “inactive”.

**Q.** What about the Activity [28] of the same compound?
**A.** Its Activity is “inactive”.

**Q.** What about the Activity [29] of the same compound?
**A.** Its Activity is “inactive”.

**Q.** What about the Activity [30] of the same compound?
**A.** The Activity was “inactive”.

**Q.** What about the Activity [31] of the same compound?
**A.** The Activity was “inactive”.

**Q.** And the Activity [32]?
**A.** The Activity was “inactive”.

**Q.** And the bioavailability [33]?
**A.** Its bioavailability is 100%.
